Laboratory results reported in ChEMBL document CHEMBL4715734, “Discovery of the Potent and Selective M1 PAM-Agonist N-[(3R,4S)-3-Hydroxytetrahydro-2H-pyran-4-yl]-5-methyl-4-[4-(1,3-thiazol-4-yl)benzyl]pyridine-2-carboxamide (PF-06767832): Evaluation of Efficacy and Cholinergic Side Effects” (J Med Chem, 2016).
Residue numbers refer to the chain shown, from its start.

Tests used:
[1] = molecular target: T1, Muscarinic acetylcholine receptor M4 (Homo sapiens, UniProt P08173); assay: Positive allosteric modulation of human recombinant muscarinic M4 receptor stably expressed in HEK cells assessed as increase in ACh-induced cAMP accumulation up to 10 uM measured after 10 mins by GloSensor cAMP Assay; assay type: cell-based
T1 sequence (P08173 whole entry): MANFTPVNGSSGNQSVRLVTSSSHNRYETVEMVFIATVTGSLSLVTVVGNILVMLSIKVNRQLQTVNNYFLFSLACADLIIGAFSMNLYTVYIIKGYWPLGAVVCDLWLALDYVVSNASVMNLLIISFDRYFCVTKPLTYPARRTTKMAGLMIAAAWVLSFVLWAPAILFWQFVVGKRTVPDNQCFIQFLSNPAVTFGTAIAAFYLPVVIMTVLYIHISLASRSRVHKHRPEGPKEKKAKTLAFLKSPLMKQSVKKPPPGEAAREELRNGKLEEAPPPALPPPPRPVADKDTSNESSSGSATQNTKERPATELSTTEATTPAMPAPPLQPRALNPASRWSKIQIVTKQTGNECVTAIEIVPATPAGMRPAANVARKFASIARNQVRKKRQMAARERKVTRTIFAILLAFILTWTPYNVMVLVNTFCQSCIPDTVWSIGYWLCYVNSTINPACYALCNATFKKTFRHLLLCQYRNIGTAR

[2] = Clearance in dog at 0.1 mg/kg, iv administered as single bolus dose; assay type: ADME, organism-based, Canis lupus familiaris; conditions: in vivo
[3] = molecular target: T2, Muscarinic acetylcholine receptor M5 (Homo sapiens, UniProt P08912); assay: Agonist activity at human recombinant muscarinic M5 receptor stably expressed in CHO cells assessed as increase in intracellular calcium level up to 10 uM incubated for 10 mins by Fluo-8AM dye based FLIPR TETRA method; assay type: cell-based
T2 sequence (P08912 whole entry): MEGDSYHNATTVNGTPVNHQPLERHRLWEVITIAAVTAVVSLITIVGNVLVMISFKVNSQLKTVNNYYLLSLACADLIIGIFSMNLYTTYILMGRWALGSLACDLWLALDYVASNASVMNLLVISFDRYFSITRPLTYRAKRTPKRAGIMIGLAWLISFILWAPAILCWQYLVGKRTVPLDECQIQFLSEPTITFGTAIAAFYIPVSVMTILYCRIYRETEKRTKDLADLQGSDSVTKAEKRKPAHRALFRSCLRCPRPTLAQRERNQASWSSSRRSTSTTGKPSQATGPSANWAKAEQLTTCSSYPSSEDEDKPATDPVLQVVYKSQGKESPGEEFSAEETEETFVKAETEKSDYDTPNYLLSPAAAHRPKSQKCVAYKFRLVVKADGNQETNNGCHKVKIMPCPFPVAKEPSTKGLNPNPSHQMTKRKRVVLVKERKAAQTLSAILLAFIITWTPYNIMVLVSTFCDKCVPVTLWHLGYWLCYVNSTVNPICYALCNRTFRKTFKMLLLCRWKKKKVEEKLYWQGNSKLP

[4] = Fraction unbound in rat brain; assay type: ADME, cell-free
[5] = Clearance in rat at 1 mg/kg, iv administered as single bolus dose; assay type: ADME, organism-based; conditions: in vivo
[6] = molecular target: T3, Muscarinic acetylcholine receptor M1 (Homo sapiens, UniProt P11229); assay: Positive allosteric modulation of muscarinic M1 receptor (unknown origin) expressed in CHO cells assessed as increase in Ach-induced accumulation of inositol phosphate accumulation measured after 30 mins by HTRF assay; assay type: functional, cell-based
T3 sequence (P11229 whole entry): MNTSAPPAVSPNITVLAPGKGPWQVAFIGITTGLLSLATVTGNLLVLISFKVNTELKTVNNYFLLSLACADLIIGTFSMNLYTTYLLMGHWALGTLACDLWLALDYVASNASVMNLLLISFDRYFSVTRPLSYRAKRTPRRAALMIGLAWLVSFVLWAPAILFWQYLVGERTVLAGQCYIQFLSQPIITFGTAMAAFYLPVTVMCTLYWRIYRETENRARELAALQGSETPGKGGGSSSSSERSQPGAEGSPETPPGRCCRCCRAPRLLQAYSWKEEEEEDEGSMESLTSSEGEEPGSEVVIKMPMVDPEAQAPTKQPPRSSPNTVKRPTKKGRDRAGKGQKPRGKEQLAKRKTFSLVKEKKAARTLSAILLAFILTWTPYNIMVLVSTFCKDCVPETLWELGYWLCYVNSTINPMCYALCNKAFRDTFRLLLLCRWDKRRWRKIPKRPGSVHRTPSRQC

[7] = fAUC (0 to 24 hrs) in dog at 3 mg/kg, po using spray-dried dispersion formulation; assay type: ADME, organism-based, Canis lupus familiaris; conditions: in vivo
[8] = molecular target: T4, Muscarinic acetylcholine receptor M1 (Rattus norvegicus) (UniProt P08482); assay: Positive allosteric modulation of muscarinic M1 receptor in Sprague-Dawley rat hippocampal slice assessed as increase in carbachol-induced CA1 spiked rates by electrophysiological analysis; conditions: filed as positive allosteric modulator
T4 sequence (whole entry): T3 sequence (P11229 whole entry) with A5V, T254S, P309S, R320K, A337G, I413V

[9] = molecular target: Dual 3',5'-cyclic-AMP and -GMP phosphodiesterase 11A (Homo sapiens, UniProt Q9HCR9); assay: Inhibition of PDE11A4 (unknown origin)
Sequence of Dual 3',5'-cyclic-AMP and -GMP phosphodiesterase 11A (Q9HCR9 whole entry): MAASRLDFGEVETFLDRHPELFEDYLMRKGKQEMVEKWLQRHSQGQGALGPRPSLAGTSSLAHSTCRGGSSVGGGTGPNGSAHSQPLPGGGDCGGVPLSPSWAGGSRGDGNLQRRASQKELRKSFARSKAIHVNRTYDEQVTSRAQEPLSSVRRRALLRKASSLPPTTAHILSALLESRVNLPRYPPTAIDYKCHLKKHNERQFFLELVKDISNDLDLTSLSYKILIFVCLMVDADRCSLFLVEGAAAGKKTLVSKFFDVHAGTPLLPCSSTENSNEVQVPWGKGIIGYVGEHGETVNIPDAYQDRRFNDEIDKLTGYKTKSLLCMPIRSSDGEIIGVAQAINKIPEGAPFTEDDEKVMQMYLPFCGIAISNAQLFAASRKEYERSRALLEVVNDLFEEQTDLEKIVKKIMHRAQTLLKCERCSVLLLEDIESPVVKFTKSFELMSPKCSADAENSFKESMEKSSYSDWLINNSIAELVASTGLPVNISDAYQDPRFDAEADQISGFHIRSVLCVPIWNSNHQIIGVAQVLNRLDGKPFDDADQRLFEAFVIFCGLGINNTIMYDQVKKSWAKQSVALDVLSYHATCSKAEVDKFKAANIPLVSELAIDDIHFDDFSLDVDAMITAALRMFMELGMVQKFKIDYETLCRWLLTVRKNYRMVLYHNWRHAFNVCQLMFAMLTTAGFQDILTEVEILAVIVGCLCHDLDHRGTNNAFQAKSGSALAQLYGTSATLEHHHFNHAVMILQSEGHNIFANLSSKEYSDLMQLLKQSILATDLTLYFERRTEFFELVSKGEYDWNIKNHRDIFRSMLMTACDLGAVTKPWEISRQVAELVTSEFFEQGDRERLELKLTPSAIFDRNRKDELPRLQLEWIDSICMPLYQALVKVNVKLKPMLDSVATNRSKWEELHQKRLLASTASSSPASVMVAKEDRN

[10] = molecular target: T5, Muscarinic acetylcholine receptor M1 (Homo sapiens) (UniProt P11229); assay: Binding affinity to human muscarinic M1 receptor stably expressed in CHO cells assessed as increase in intracellular calcium level measured after 10 mins by Fluo-8AM dye based FLIPR TETRA method; assay type: cell-based; conditions: filed as positive allosteric modulator
T5 sequence (whole entry): T3 sequence (P11229 whole entry)

[11] = Ratio of fAUC in C57BL/6 mouse brain to plasma; assay type: ADME, cell-free; conditions: brain and plasma, read-out: Ratio AUC
[12] = Toxicity in dog assessed as side-to-side head movements at 45 mg/kg, po using spray-dried dispersion formulation measured after 45 mins; assay type: organism-based, Canis lupus familiaris; conditions: in vivo, 0.75 h
[13] = Toxicity in female rat assessed as increase in food intake at 15 mg/kg, po administered for 14 days; assay type: organism-based; conditions: in vivo, 336 h, time 14 day
Procedure, shortened: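 Two-week repeat-dose toxicity study in rats. Oral dosing in 0.5% methylcellulose at 3, 10, 30 (males)/15 (females) mg/kg, N=4/sex/dose. Food intake, body weight gain and histopathology were assessed.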

[14] = Partial agonist activity at muscarinic M2/M3 receptor in Hartley guinea pig ileum assessed as stimulation of contraction in presence of mAChR antagonist atropine; assay type: tissue-based, Cavia porcellus
Procedure, shortened: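 Agonist mode used a guinea pig ileum tissue bath with the compound applied alone. Concentration–response curves were run with or without the non-selective muscarinic antagonist atropine. Contraction was expressed relative to the maximal carbachol response.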

SMILES: Cc1cnc(C(=O)N[C@H]2CCOC[C@@H]2O)cc1Cc1ccc(-c2cscn2)cc1
- Activity [1]: Not Active
- clearance [2]: 2.73 mL/min/kg
- Activity [3]: Not Active
- Fu [4]: 4%
- clearance [5]: 3.29 mL/min/kg
- EC50 [6]: 447 nM
- fAUC [7]: 5.242 µM·h
- Activity [8]: Dose-dependent effect
- IC50 [9]: 4940 nM
- Ka [10]: 2 µM
- Kp uu [11]: 0.34
- Activity [12]: Toxic
- Activity [13]: Non-Toxic
- Activity [14]: Not Active
